Laboratory results taken from ChEMBL document CHEMBL1150381, “Effects of amide constituents from pepper on adipogenesis in 3T3-L1 cells” (Bioorg Med Chem Lett, 2008).
Calls of active or inactive are those of the source. The calls are words filed in the database; no cut-off is given here.

Legend:
3T3-L1 [1] = experiment: Antidiabetic activity in mouse 3T3L1 cells assessed as enhancement of triglyceride accumulation at 1 uM; assay type: functional
How it was run: (§1)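 3T3-L1 cells (5.0 × 10^4/well) in DMEM + 10% FCS; after 24 h differentiated 72 h in high-glucose DMEM/10% FCS with 1 µM dexamethasone, 0.5 mM IBMX, 5 µg/mL insulin, then maintenance medium (10% FCS, 5 µg/mL insulin) 4 days. Compound in DMSO (final 0.1%) in both media. Day 8: cells sonicated in water, triglyceride measured by enzymatic kit; means ± SEM, n = 4.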

3T3-L1 [2] = experiment: Antidiabetic activity in mouse 3T3L1 cells assessed as enhancement of triglyceride accumulation at 30 uM; assay type: functional; how it was run: as §1
3T3-L1 [3] = experiment: Antidiabetic activity in mouse 3T3L1 cells assessed as enhancement of triglyceride accumulation at 3 uM; assay type: functional; how it was run: as §1
3T3-L1 [4] = experiment: Antidiabetic activity in mouse 3T3L1 cells assessed as enhancement of triglyceride accumulation at 10 uM; assay type: functional; how it was run: as §1
3T3-L1 [5] = experiment: Cytotoxicity against mouse 3T3L1 cells at 30 uM; assay type: cell-based; settings: 3t3-l1, 30 µM
How it was run: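 Cells differentiated and treated through day 8 as in triglyceride assay; cytotoxicity at 30 µM judged by cell detachment from culture plate surface.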

3T3-L1 [6] = experiment: Increase in PPARgamma2 mRNA expression in mouse 3T3L1 cells after 4 days by RT-PCR; assay type: functional, cell-based
How it was run: (§2)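 3T3-L1 cells (1.0 × 10^6/well) in DMEM + 10% FCS, differentiated with compound; control 0.1% DMSO; mRNA levels of adiponectin, PPARγ2, GLUT4, IRS-1 assessed; means ± SEM, n = 3.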

3T3-L1 [7] = experiment: Induction of adiponectin release to medium in mouse 3T3L1 cells at 10 uM by ELISA; assay type: functional, cell-based
How it was run: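 3T3-L1 cells (5.0 × 10^4/well) differentiated, then maintenance medium 4 days; compound in DMSO (final 0.1%) present in media; on day 8 adiponectin in culture medium quantified by ELISA.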

3T3-L1 [8] = experiment: Increase in 2-deoxyglucose uptake in mouse 3T3L1 cells at 3 uM by liquid scintillation counter; assay type: functional, cell-based
How it was run: (§3)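 Cells differentiated as for triglyceride assay with compound in DMSO (final 0.1%) in differentiation and maintenance media. Day 8: serum-free 4 h, KRP buffer wash, 20 min with 100 nM insulin, then 0.1 mM 2-deoxyglucose plus [3H]2-deoxyglucose (1 µCi/mL) 10 min at 37 °C. Lysed in 1 M NaOH, neutralized, scintillation counted; cytochalasin B (20 µM) nonspecific uptake subtracted.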

3T3-L1 [9] = experiment: Increase in adiponectin mRNA expression in mouse 3T3L1 cells at 10 uM after 4 days by RT-PCR; assay type: functional, cell-based; how it was run: as §2
3T3-L1 [10] = experiment: Increase in IRS1 mRNA expression in mouse 3T3L1 cells at 30 uM after 4 days by RT-PCR; assay type: functional, cell-based; how it was run: as §2
3T3-L1 [11] = experiment: Increase in GLUT4 mRNA expression in mouse 3T3L1 cells after 4 days by RT-PCR; assay type: functional, cell-based; how it was run: as §2
3T3-L1 [12] = experiment: Increase in 2-deoxyglucose uptake in mouse 3T3L1 cells by liquid scintillation counter; assay type: functional, cell-based; how it was run: as §3

Structure (SMILES)	Activity (3T3-L1 [1])	Activity (3T3-L1 [2])	Activity (3T3-L1 [3])	Activity (3T3-L1 [4])	Activity (3T3-L1 [5])	Activity (3T3-L1 [6])	Activity (3T3-L1 [7])	Activity (3T3-L1 [8])	Activity (3T3-L1 [9])	Activity (3T3-L1 [10])	Activity (3T3-L1 [11])	Activity (3T3-L1 [12])
CCCCC/C=C\CCCCCCCC/C=C/C=C/C(=O)NCC(C)C	-3%	20.2%	-7.2%	7.2%								
CCCCCCCCCCCCC/C=C/C=C/C(=O)NCC(C)C	14.1%	20.6%	3.3%	19.6%								
CCCCCCC/C=C/C=C/C(=O)NCC(C)C	10.1%	15.3%	16.3%	11.1%								
O=C(O)/C=C/C=C/CC/C=C/c1ccc2c(c1)OCO2	-3.9%	-7.3%	1.5%	3.9%								
CCOC(=O)/C=C/C=C/CC/C=C/c1ccc2c(c1)OCO2	2.9%	8.7%	2.9%	1.2%								
CC(C)CNC(=O)/C=C/C=C/CCCCCCCC/C=C/c1ccc2c(c1)OCO2 [BRACHYSTAMIDE B]	11.1%	13.7%	18.5%	16.8%								
O=C(/C=C/C=C/CC/C=C/c1ccc2c(c1)OCO2)N1CCCCC1 [DEHYDROPIPERNOLINE]	0.5%		1.8%	1.5%	-19.9%							
CC(C)CNC(=O)/C=C/C=C/CCCCCC/C=C/c1ccc2c(c1)OCO2 [GUINEENSINE]	1.5%	2%	9.7%	0.8%								
COC(=O)/C=C/C=C/c1ccc2c(c1)OCO2 [METHYL PIPERATE]	5.2%	17.1%	17.8%	25.2%								
CCCCC/C=C/C=C/C(=O)NCC(C)C [PELLITORIN]	4.4%	6.2%	18.2%	10%								
O=C(/C=C/CCc1ccc2c(c1)OCO2)N1CCCCC1 [PIPERANINE]	20.4%	8.3%	19.1%	13.1%								
O=C(/C=C/CCCCCC/C=C/c1ccc2c(c1)OCO2)N1CCCCC1 [PIPERCHABAMIDE B]	-14.1%		-2.2%	-3.5%	-30.3%							
O=C(/C=C/C=C/CCCCCC/C=C/c1ccc2c(c1)OCO2)N1CCCCC1 [PIPERCHABAMIDE C]	9.4%	-11%	17.6%	-10.2%								
CC(C)CNC(=O)/C=C/CCCCCC/C=C/c1ccc2c(c1)OCO2 [PIPERCHABAMIDE D]	1.7%	4.7%	8%	8.5%								
O=C(/C=C/C=C/c1ccc2c(c1)OCO2)N1CCCCC1 [PIPERINE]	-1.2%	-1.2%	-3.9%	-14.2%								
CC(C)CNC(=O)/C=C/C=C/c1ccc2c(c1)OCO2 [PIPERLONGUMININE]	19.5%	20.4%	28.1%	31.8%								
O=C(/C=C/CCCC/C=C/c1ccc2c(c1)OCO2)N1CCCCC1 [PIPERNONALINE]	1%		5.4%	10.5%	-61.2%							
O=C(CCCCCC/C=C/c1ccc2c(c1)OCO2)N1CCCCC1 [PIPERROLEIN B]	-2.8%	9.4%	30.3%	20.9%								
O=C(/C=C/C=C/CCCC/C=C/c1ccc2c(c1)OCO2)N1CCCCC1 [PIPERUNDECALIDIENE]	-13%		-7.3%	7.3%	-60.8%							
CC(C)CNC(=O)/C=C/C=C/CC/C=C/c1ccc2c(c1)OCO2 [RETROFRACTAMIDE A]	25.1%	33.3%	27.3%	27.8%		Active	Active	Active	Active	Active	Active	Dose-dependent effect
CC(C)CNC(=O)/C=C/C=C/CCCC/C=C/c1ccc2c(c1)OCO2 [RETROFRACTAMIDE B]	18.8%	27.6%	29.9%	28.4%								
CC(C)CNC(=O)/C=C/CCCC/C=C/c1ccc2c(c1)OCO2 [RETROFRACTAMIDE C]	9.7%	15.4%	15%	22.2%								
Cc1c(C)c2c(c(C)c1O)CCC(C)(COc1ccc(CC3SC(=O)NC3=O)cc1)O2 (centres undefined) [TROGLITAZONE]	33.8%		40.5%	39.6%				Active				
